In ChEMBL document CHEMBL1155664, “New carbazole alkaloids from Clausena anisata with antitumor promoting activity” (J Nat Prod, 2000):

Columns and labels:
Assay type in all cases: cell-based
Raji [1] = assay: Inhibition of 12-O-tetradecanoylphorbol-13-acetate-induced EBV-early antigen activation in human Raji cells assessed as EA activation at 32 nmol relative to 12-O-tetradecanoylphorbol-13-acetate; design: scale not given: the % may be the effect or the level left; conditions: human gammaherpesvirus 4
In short: (§1)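 Raji cells induced with TPA (32 pmol = 20 ng/mL) plus compound at 10, 100, 500 or 1000 mol ratio/TPA (0.32, 3.2, 16, 32 nmol). EBV early antigen activation expressed as % of the TPA-only positive control (100%), given with S.D. Results count only where Raji viability stays at or above 60% at 2 days.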

Raji [2] = assay: Inhibition of 12-O-tetradecanoylphorbol-13-acetate-induced EBV-early antigen activation in human Raji cells assessed as EA activation at 16 nmol relative to 12-O-tetradecanoylphorbol-13-acetate; design: scale not given: the % may be the effect or the level left; conditions: human gammaherpesvirus 4; in short: as §1
Raji [3] = assay: Inhibition of 12-O-tetradecanoylphorbol-13-acetate-induced EBV-early antigen activation in human Raji cells assessed as EA activation at 3.2 nmol relative to 12-O-tetradecanoylphorbol-13-acetate; design: scale not given: the % may be the effect or the level left; conditions: human gammaherpesvirus 4; in short: as §1
Raji [4] = assay: Inhibition of 12-O-tetradecanoylphorbol-13-acetate-induced EBV-early antigen activation in human Raji cells assessed as EA activation at 0.32 nmol relative to 12-O-tetradecanoylphorbol-13-acetate; design: scale not given: the % may be the effect or the level left; conditions: human gammaherpesvirus 4; in short: as §1
[5] = Cytotoxicity against human Raji cells assessed as cell viability at 32 nmol by trypan blue assay; conditions: read-out: Activity
In short: (§2)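 Raji cells treated with compound together with TPA (32 pmol, 20 ng/mL) at mole ratios to TPA of 10, 100, 500 or 1000 (0.32, 3.2, 16, 32 nmol). Viability determined by trypan blue staining 2 days after treatment. At least 60% viability is needed for the EBV-EA result to be valid.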

[6] = Cytotoxicity against human Raji cells assessed as cell viability at 16 nmol by trypan blue assay; conditions: read-out: Activity; in short: as §2
[7] = Cytotoxicity against human Raji cells assessed as cell viability at 3.2 nmol by trypan blue assay; conditions: read-out: Activity; in short: as §2
[8] = Cytotoxicity against human Raji cells assessed as cell viability at 0.32 nmol by trypan blue assay; conditions: read-out: Activity; in short: as §2

SMILES | Activity (Raji [1]) [%] | Activity (Raji [2]) [%] | Activity (Raji [3]) [%] | Activity (Raji [4]) [%] | viability at 32 nmol [5] [%] | viability at 16 nmol [6] [%] | viability at 3.2 nmol [7] [%] | viability at 0.32 nmol [8] [%]
COC(=O)c1ccc2[nH]c3ccccc3c2c1 | 21.7 | 46.3 | 81.4 | 100 | 60 | > 80 | > 80 | > 80
C=C(C)C1Cc2c(cc(O)c3[nH]c4ccccc4c23)C(=O)O1 (configuration not stated) [CLAUSAMINE A] | 15.4 | 28.3 | 73.7 | 95.5 | 60 | 70 | > 80 | > 80
C=C(C)C1Cc2c(cc(OC)c3[nH]c4ccccc4c23)C(=O)O1 (configuration not stated) [CLAUSAMINE B] | 18.3 | 39.2 | 78.2 | 100 | 60 | 70 | > 80 | > 80
COc1cc2c(c3c1[nH]c1ccccc13)CC(C(C)(C)O)OC2=O (configuration not stated) [CLAUSAMINE C] | 12.4 | 27.2 | 72 | 92.3 | 60 | 70 | > 80 | > 80
COC(=O)c1cc(OC)c2[nH]c3ccccc3c2c1CC=C(C)C [CLAUSAMINE] | 18.2 | 34.2 | 66 | 92.3 | 60 | 70 | > 80 | > 80
COC(=O)c1cc(O)c2[nH]c3ccccc3c2c1 [CLAUSINE E] | 27.4 | 42.4 | 74.6 | 100 | 60 | > 80 | > 80 | > 80
COC(=O)c1cc(O)c2[nH]c3ccccc3c2c1CC=C(C)C [CLAUSINE F] | 20.2 | 37.5 | 69.8 | 94.6 | 60 | > 80 | > 80 | > 80
COc1cc(C=O)c(CC=C(C)C)c2c1[nH]c1ccccc12 [EKEBERGININE] | 10.5 | 22.4 | 63.5 | 90.3 | 60 | > 80 | > 80 | > 80
O=Cc1cc(O)c2[nH]c3ccccc3c2c1 [O-DEMETHYLMURRAYANINE] | 25.2 | 40.3 | 69.4 | 100 | 60 | > 80 | > 80 | > 80
